Data on 45 molecules can be found in PubChem BioAssay AID704 (The Scripps Research Institute Molecular Screening Center, 2007).

The structures appear in SMILES notation. Screen size: about 97,000 compounds; about 770 (0.79%) were called active.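 How the source made its calls: active means inhibition above the screen-wide mean plus 3 SD (cut at about 35% in these data); inactive means the rest.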 The list comes from a sample in which actives are over-represented; it also holds similar structures and randomly drawn compounds.

Protein Rev (Human immunodeficiency virus type 1 group M subtype B (isolate WMJ22)), sequence (P05866 whole entry, looked up): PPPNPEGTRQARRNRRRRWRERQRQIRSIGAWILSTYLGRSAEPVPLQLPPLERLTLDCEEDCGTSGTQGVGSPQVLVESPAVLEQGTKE

The target of this test is Protein Rev (Human immunodeficiency virus type 1 group M subtype B (isolate WMJ22)) (UniProt P05866). Nature of the test: disruptors of Rev peptide-RRE RNA complex – biochemical, FRET, protein-RNA interaction, primary screen (AID 704). The note with it: Rev peptide-RRE RNA binding, at 8 µM, hits give high values. The essentials: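 Assay system: Labelled RRE RNA duplex and labelled Rev peptide | Times: 5 min preincubation and 15 min binding, 25 °C | Detection: FRET, ex 480 nm, em 540 and 671 nm | Evaluation: % inhibition of FRET ratio versus controls | Benchmarks: DMSO wells as 0% and neomycin B wells as 100% inhibition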
What is called inhibition is the relative decrease from the control value, in per cent. In the case of `CCOC(=O)N1CC=C2C(C#N)=C(N)C(C#N)(C#N)[C@H](c3cccs3)[C@H]2C1`, the inhibition was 29.8% (inactive).
The figure for `CCOc1ccc(CN(Cc2ccco2)S(=O)(=O)c2ccc(-n3cnnn3)c(OC)c2)cc1` is 18.6% (inactive); for `O=C(C1=C(O)C(=O)N(Cc2ccccc2)C1c1ccco1)c1ccco1` (stereo not given) it is 0.29% (inactive).
As to `COc1ccc(-c2nn(C)c(=O)c3ccccc23)cc1NC(=O)COc1ccccc1`, the inhibition is 0.74% (inactive).
On to `Cc1[nH]n(-c2ccccc2)c(=O)c1CCOC(=O)c1ccc(C(F)(F)F)cc1`, for which the inhibition was 3.64% (inactive).
The figure for `CCOC(=O)c1[nH]c2ccccc2c1N=C(C)N(CC)CC` is 65% (active).
For `CCOC(=O)c1cc(NC(=O)c2ccc(Cl)cc2)c(=O)oc1-c1ccccc1` the value was 10.3% (inactive); for `Cc1nnc(NC(=O)Cn2c(=O)sc3ccccc32)s1`, 2.18% (inactive).
In the case of `O=C1CSC(c2ccccc2)N1c1nc(-c2ccc(Cl)cc2Cl)cs1` (stereo not given), the inhibition is 11.2% (inactive).
With `Cc1c(C(=O)OC(C)C)sc(NC(=O)c2cccnc2)c1C#N`, the inhibition was 27.8% (inactive).
On to `CN1OC(COC(=O)c2ccc(Cl)cc2)CC1c1ccccc1` (stereo not given), for which the inhibition is 7.44% (inactive).
For `CCCNC(=O)CN(Cc1ccccc1F)S(=O)(=O)c1ccc(C)cc1` the value was 8.11% (inactive); for `CCCCNC(=O)OC(C)CNC(=O)OC` (stereo not given), -1.24% (inactive).
The figure for `O=c1cc(C(F)(F)F)[nH]c(=O)n1C1CCCCC1` is 8.66% (inactive).
For `Cc1cc(=O)oc(C)c1C(=O)Nc1cnc2ccccc2c1` the value was 53% (active); for `CCCCn1c(=S)[nH]c2cc(S(=O)(=O)N3CCCCC3)ccc21`, 1.26% (inactive).
For the molecule `CCN(CC)c1ccc2cc(C(=O)O)c(=O)oc2c1`, the inhibition is 11% (inactive).
For `Fc1ccccc1/C=C1\CCCC2=C1Nc1ncnn1C2c1ccccc1F` (stereo not given) the value was 9.16% (inactive).
Turning to `CC1CCN(C(=O)CN(c2ccc(Oc3ccccc3)cc2)S(C)(=O)=O)CC1`, the inhibition is 2.29% (inactive).
For `Oc1ccc(-c2onc3ccc(Cl)cc23)cc1` the value was 47.9% (active).
On to `COCCCNCC(=O)Nc1sc(C)c(C)c1C(=O)OC`, for which the inhibition is 1.88% (inactive).
Consider `O=C(Nc1nccs1)C1CCN(S(=O)(=O)c2ccc(Cl)c(C(F)(F)F)c2)CC1`, for which the inhibition is 11.3% (inactive).
As for `CN1/C(=c2/s/c(=C3/C(=O)N(c4ccccc4)NC3=Nc3ccccc3)n(C)c2=O)C(C)(C)c2ccccc21`, the inhibition was 96.1% [fluorescence artefact?] (active).
`CCS(=O)(=O)Nc1ccc(C2=NN(S(=O)(=O)c3ccc(F)cc3)C(c3ccco3)C2)cc1` (stereo not given): the inhibition is 3.07% (inactive).
As to `COc1cccc(C(=O)c2cc3ccc(O)cc3oc2=O)c1`, the inhibition was 2.17% (inactive).
Consider `Cc1c(C#N)c(NC(=O)c2ccccc2)n(Cc2ccccc2)c1C`, for which the inhibition was 2.3% (inactive).
As for `N#C/C(=C(/O)COc1cccc2ccccc12)c1nc2ccccc2[nH]1`, the inhibition was 8.41% (inactive).
The figure for `Cc1ccc(-n2c(C)cc(/C=N/Nc3ccc([N+](=O)[O-])cn3)c2C)c(C)c1` is 31.5% (inactive); for `COC(=O)C1=C(C)Nc2ncnn2C1c1ccco1` (stereo not given) it is 3.56% (inactive); for `CCc1ccc2nc3sc(C(=O)Nc4nnc(CC)s4)c(N)c3cc2c1` it is 89.2% [fluorescence artefact?] (active).
For the molecule `Cc1cccc(-c2nc3c(c(SCC(=O)N4CCOCC4)n2)CCCC3)c1`, the inhibition was 12.4% (inactive).
For `O=C(Nc1ccc(-n2ccnc2P(=O)(O)c2ccccc2)cc1)c1ccccc1Br` the value was -0.76% (inactive); for `O=C(CN1C(=O)NC2(CCCC2)C1=O)Nc1ccc(F)c(F)c1F`, 6.86% (inactive); for `Cc1ccc(Cc2cnc(NC(=O)/C(C#N)=C/c3ccc(-c4cccc([N+](=O)[O-])c4)o3)s2)cc1`, 5.73% (inactive).
Regarding `Cc1ccc(NC(=O)Nc2ccc3oc(C)nc3c2)cc1`, the inhibition was 7.33% (inactive).
For the molecule `O=c1c2ccccc2nc2n1C(CSCc1cccc(C(F)(F)F)c1)CS2` (stereo not given), the inhibition is 5.83% (inactive).
For `CCOC(=O)CSc1nc2c(sc(=S)n2CCc2ccccc2)c(=O)n1Cc1ccco1` the value was 7.11% (inactive).
On to `CS(=O)(=O)c1ccc2c(c1)SC1=NC(=O)/C(=C/c3ccco3)C(=N)N12`, for which the inhibition is 36.1% (active).
On to `CS(=O)(=O)N1CCN(c2cccc(Cl)n2)CC1`, for which the inhibition was 3.87% (inactive).
For `CC(=O)c1cc(NC(=O)c2ccccc2)c(=O)oc1/C=C/N(C)C` the value was 119% [fluorescence artefact?] (active).
The figure for `Cc1ccc(-c2nnc(-n3nnc4ccccc43)c3ccccc23)cc1` is -4.36% (inactive); for `CNC(=O)/C(=C\C=C\c1ccccc1)NC(=O)c1ccc([N+](=O)[O-])cc1` it is 3.26% (inactive).
In the case of `CCOc1ccc2c(c1)C(c1ccc(C)cc1)=NNC(c1ccc(C)cc1)=N2`, the inhibition is -0.68% (inactive).
`Cc1cccn2c(=O)c(/C=C3\SC(=S)N(CC(C)C)C3=O)c(NCCCOC(C)C)nc12`: the inhibition was 73.4% (active).
Turning to `O=C(c1ccc2c(c1)OCO2)N1CCOCC1`, the inhibition was 2.74% (inactive).
